Assay results from ChEMBL document CHEMBL4028879, “Structure-Activity Relationship Studies of Pyrimido[5,4-b]indoles as Selective Toll-Like Receptor 4 Ligands” (J Med Chem, 2017).

How the values were obtained:
[1] = molecular target: T1, Toll-like receptor 4 (Mus musculus) (UniProt Q9QUK6); experiment: Agonist activity at TLR4 in C57BL/6 mouse primary BMDC assessed as induction of IL-6 release at 5 uM after 18 hrs by ELISA relative to N-cyclohexyl-2-(5-methyl-4-oxo-3-phenyl-4,5-dihydro-3H-pyrimido[5,4-b]indol-2-ylthio)acetamide
T1 sequence (whole entry): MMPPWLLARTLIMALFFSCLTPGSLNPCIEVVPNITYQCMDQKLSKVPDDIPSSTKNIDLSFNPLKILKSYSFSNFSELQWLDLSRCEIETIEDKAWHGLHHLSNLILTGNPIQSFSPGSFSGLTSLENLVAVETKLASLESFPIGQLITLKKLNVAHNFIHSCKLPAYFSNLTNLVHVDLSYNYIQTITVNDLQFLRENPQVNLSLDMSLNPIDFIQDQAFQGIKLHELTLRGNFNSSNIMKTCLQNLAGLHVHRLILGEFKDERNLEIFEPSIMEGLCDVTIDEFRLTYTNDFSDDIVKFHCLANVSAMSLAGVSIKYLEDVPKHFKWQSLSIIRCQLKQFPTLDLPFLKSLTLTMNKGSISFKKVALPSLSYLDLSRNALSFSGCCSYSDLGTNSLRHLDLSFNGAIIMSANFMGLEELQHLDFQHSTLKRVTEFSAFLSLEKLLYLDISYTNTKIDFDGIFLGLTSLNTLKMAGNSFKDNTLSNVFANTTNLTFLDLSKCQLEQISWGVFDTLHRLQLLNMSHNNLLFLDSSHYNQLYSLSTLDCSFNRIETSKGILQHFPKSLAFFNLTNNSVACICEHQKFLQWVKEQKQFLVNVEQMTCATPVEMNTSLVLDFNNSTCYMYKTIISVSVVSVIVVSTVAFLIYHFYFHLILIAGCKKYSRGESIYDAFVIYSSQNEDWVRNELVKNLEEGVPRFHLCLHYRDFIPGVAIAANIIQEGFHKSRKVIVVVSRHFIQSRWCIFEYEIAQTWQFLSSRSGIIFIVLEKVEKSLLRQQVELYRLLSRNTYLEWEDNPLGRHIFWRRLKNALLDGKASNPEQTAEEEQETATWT

[2] = molecular target: T1, Toll-like receptor 4 (Mus musculus); experiment: Agonist activity at mouse TLR4 expressed in HEK293 blue cells assessed as induction of NF-kappaB activation-mediated SEAP production by measuring AUC after 20 to 24 hrs by colorimetric assay relative to N-cyclohexyl-2-(5-methyl-4-oxo-3-phenyl-4,5-dihydro-3H-pyrimido[5,4-b]indol-2-ylthio)acetamide; type: cell-based
[3] = Cytotoxicity against C57BL/6 mouse primary BMDC assessed as cell viability at 5 uM after 18 hrs by MTT assay relative to control; type: cell-based; conditions: primary BMDC (bone marrow-derived dendritic cells), read-out: Activity
Toll-like receptor 4 [4] = molecular target: T2, Toll-like receptor 4 (Homo sapiens, UniProt O00206); experiment: Agonist activity at human TLR4 expressed in HEK293 blue cells assessed as induction of NF-kappaB activation-mediated SEAP production by measuring AUC after 20 to 24 hrs by colorimetric assay relative to N-cyclohexyl-2-(5-methyl-4-oxo-3-phenyl-4,5-dihydro-3H-pyrimido[5,4-b]indol-2-ylthio)acetamide; type: cell-based
Toll-like receptor 4 [5] = molecular target: T3, Toll-like receptor 4 (Mus musculus, UniProt Q9QUK6); experiment: Agonist activity at mouse TLR4 expressed in HEK293 blue cells assessed as induction of NF-kappaB activation-mediated SEAP production after 20 to 24 hrs by colorimetric assay; type: cell-based
T3 sequence (Q9QUK6 whole entry): T1 sequence (whole entry)
In short: (§1)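 HEK-Blue cells expressing human or mouse TLR4, 2.5 × 10⁴/well in DMEM with 10% FBS, pyruvate, glutamine and antibiotics. Graded doses from 20 mM DMSO stocks, final DMSO 0.05%. Supernatants harvested after 20–24 h; SEAP read by colorimetric substrate at 630 nm. EC50 taken as the concentration giving 50% of maximal activation. LPS 100 ng/mL served as positive control.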

Toll-like receptor 4 [6] = molecular target: T2, Toll-like receptor 4; experiment: Agonist activity at human TLR4 expressed in HEK293 blue cells assessed as induction of NF-kappaB activation-mediated SEAP production after 20 to 24 hrs by colorimetric assay; type: cell-based; in short: as §1

T2 sequence (O00206 whole entry): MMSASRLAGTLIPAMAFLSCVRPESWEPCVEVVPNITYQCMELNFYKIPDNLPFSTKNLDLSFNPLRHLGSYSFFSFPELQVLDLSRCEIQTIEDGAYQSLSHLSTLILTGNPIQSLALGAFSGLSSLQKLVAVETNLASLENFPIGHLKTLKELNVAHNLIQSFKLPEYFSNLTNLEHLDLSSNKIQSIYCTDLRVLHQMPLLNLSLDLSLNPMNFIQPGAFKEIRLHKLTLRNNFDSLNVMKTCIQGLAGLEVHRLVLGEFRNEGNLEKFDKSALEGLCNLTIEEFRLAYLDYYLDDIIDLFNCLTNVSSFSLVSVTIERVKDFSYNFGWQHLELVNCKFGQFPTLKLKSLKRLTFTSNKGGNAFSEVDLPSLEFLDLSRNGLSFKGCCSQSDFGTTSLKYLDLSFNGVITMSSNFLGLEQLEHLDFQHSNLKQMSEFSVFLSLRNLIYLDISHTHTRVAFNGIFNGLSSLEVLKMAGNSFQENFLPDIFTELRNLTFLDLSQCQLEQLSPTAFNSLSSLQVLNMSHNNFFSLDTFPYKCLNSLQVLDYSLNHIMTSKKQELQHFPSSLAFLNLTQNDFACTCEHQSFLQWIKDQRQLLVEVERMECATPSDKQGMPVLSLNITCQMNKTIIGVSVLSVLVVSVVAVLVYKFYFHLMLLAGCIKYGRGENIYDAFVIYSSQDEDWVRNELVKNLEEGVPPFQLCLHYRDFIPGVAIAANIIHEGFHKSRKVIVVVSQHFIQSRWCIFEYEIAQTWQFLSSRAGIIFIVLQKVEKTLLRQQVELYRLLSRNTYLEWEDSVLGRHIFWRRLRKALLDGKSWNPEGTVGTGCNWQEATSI

Row | Structure (SMILES) | Activity [1] [%] | Activity [2] [%] | viability at 18 h, 5 µM [3] [%] | Activity (Toll-like receptor 4 [4]) [%] | EC50 (Toll-like receptor 4 [5]) [µM] | EC50 (Toll-like receptor 4 [6]) [µM]
1 | O=C(CCSc1nc2c([nH]c3ccccc32)c(=O)n1-c1ccccc1)NC1CCCCC1 | 0 | 3 | 58 | 7 | > 10 | > 10
2 | Cc1[nH]c2c(=O)n(-c3ccccc3)c(SCC(=O)NC3CCCCC3)nc2c1C | 78 | 28 | 70 | 18 | > 10 | > 10
3 | Cn1c2ccccc2c2nc(S(=O)(=O)CC(=O)NC3CCCCC3)n(-c3ccccc3)c(=O)c21 | 0 | 2 | 50 | 16 | > 10 | > 10
4 | Cn1ccc2nc(SCC(=O)NC3CCCCC3)n(-c3ccccc3)c(=O)c21 | 1 | 5 | 117 | 17 | > 10 | > 10
5 | Cn1c2ccc(I)cc2c2nc(SCC(=O)NC3CCCCC3)n(-c3ccccc3)c(=O)c21 | 74 | 104 | 75 | 204 | 2.51 | 3.75
6 | CCCCCCCC(=O)Nc1ccc2c(c1)c1nc(SCC(=O)NC3CCCCC3)n(-c3ccccc3)c(=O)c1n2C | 0 | 1 | 35 | 15 | > 10 | > 10
7 | Cn1c2ccccc2c2nc(OCC(=O)NC3CCCCC3)n(-c3ccccc3)c(=O)c21 | 0 | 1 | 58 | 9 | > 10 | > 10
8 | Cn1c2ccc(-c3ccc(-c4ccccc4)cc3)cc2c2nc(SCC(=O)NC3CCCCC3)n(-c3ccccc3)c(=O)c21 | 0 | 1 | 23 | 31 | > 10 | > 10
9 | Cn1c2c(c3nc(SCC(=O)NC4CCCCC4)n(-c4ccccc4)c(=O)c31)CCCC2 | 65 | 13 | 106 | 8 | > 10 | > 10
10 | Cn1c2ccc(NC(=O)CCC(=O)O)cc2c2nc(SCC(=O)NC3CCCCC3)n(-c3ccccc3)c(=O)c21 | 0 | 3 | 75 | 28 | > 10 | > 10
11 | Cn1c2cc(Br)ccc2c2nc(SCC(=O)NC3CCCCC3)n(-c3ccccc3)c(=O)c21 | 73 | 34 | 93 | 40 | 4.89 | > 10
12 | Cn1c2ccccc2c2nc(NCCC(=O)NC3CCCCC3)n(-c3ccccc3)c(=O)c21 | 0 | 2 | 92 | 8 | > 10 | > 10
13 | O=C(CCCSc1nc2c([nH]c3ccccc32)c(=O)n1-c1ccccc1)NC1CCCCC1 | 0 | 2 | 70 | 8 | > 10 | > 10
14 | C#Cc1ccc2c(c1)c1nc(SCC(=O)NC3CCCCC3)n(-c3ccccc3)c(=O)c1n2C | 92 | 92 | 81 | 107 | 2.74 | 3.27
15 | Cn1c2ccc(NC(=O)c3ccccc3)cc2c2nc(SCC(=O)NC3CCCCC3)n(-c3ccccc3)c(=O)c21 | 7 | 2 | 43 | 26 | > 10 | > 10
16 | Cc1c(C)n(C)c2c(=O)n(-c3ccccc3)c(SCC(=O)NC3CCCCC3)nc12 | 81 | 22 | 100 | 12 | > 10 | > 10
17 | O=C(CSc1nc2c3c([nH]c2c(=O)n1-c1ccccc1)CCCCC3)NC1CCCCC1 | 115 | 82 | 84 | 137 | 2.83 | 7.42
18 | O=c1c2[nH]c3ccccc3c2nc(SCCCC2CCCCC2)n1-c1ccccc1 | 0 | 1 | 57 | 9 | > 10 | > 10
19 | Cn1c2ccc(C#N)cc2c2nc(SCC(=O)NC3CCCCC3)n(-c3ccccc3)c(=O)c21 | 45 | 14 | 107 | 12 | > 10 | > 10
20 | O=C(CSc1nc2cc[nH]c2c(=O)n1-c1ccccc1)NC1CCCCC1 | 0 | 4 | 99 | 7 | > 10 | > 10
21 | O=C(CSc1nc2c3c([nH]c2c(=O)n1-c1ccccc1)CCCC3)NC1CCCCC1 | 80 | 36 | 91 | 27 | 7.12 | > 10
22 | Cn1c2ccc(C#C[Si](C)(C)C)cc2c2nc(SCC(=O)NC3CCCCC3)n(-c3ccccc3)c(=O)c21 | 78 | 85 | 73 | 87 | 3.3 | > 10
23 | Cn1c2ccc(Br)cc2c2nc(SCC(=O)NC3CCCCC3)n(-c3ccccc3)c(=O)c21 | 120 | 103 | 63 | 159 | 2.45 | 3.58
24 | Cn1c2ccc(N)cc2c2nc(SCC(=O)NC3CCCCC3)n(-c3ccccc3)c(=O)c21 | 0 | 3 | 102 | 17 | > 10 | > 10
25 | Cn1c2cc(C#N)ccc2c2nc(SCC(=O)NC3CCCCC3)n(-c3ccccc3)c(=O)c21 | 3 | 6 | 65 | 20 | > 10 | > 10
26 | Cn1c2ccc(-c3cccc4ccccc34)cc2c2nc(SCC(=O)NC3CCCCC3)n(-c3ccccc3)c(=O)c21 | 80 | 38 | 102 | 72 | 2.58 | 2.12
27 | Cn1c2ccccc2c2nc(NCC(=O)NC3CCCCC3)n(-c3ccccc3)c(=O)c21 | 1 | 2 | 113 | 10 | > 10 | > 10
